Data set [1] concerns the target T1, Proteasome Macropain subunit MB1 (Homo sapiens, UniProt P28074).
T1 sequence (P28074 whole entry): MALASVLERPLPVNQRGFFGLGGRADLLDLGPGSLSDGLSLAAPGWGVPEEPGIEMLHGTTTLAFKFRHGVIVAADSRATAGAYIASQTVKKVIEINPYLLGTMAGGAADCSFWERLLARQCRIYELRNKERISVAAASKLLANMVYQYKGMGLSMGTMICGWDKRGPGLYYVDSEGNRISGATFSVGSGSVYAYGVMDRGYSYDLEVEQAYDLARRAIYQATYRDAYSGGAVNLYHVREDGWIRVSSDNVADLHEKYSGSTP
In words: Negative allosteric modulation of SDS-activated human erythrocytes 20S proteasome chymotrypsin like activity using Suc-LLVY-AMC as substrate measured every 2 mins up to 60 mins by fluorescence assay. The method in brief: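 1.4 nM CP (0.001 mg/mL) in 50 mM Tris-HCl pH 8.0, activated with 0.005% SDS where stated, otherwise latent. Suc-LLVY-AMC at 100 μM final. AMC fluorescence read every 2 min up to 60 min at 37 °C. Activity relative to DMSO-treated enzyme, from at least three independent replicates. Peptide stocks 10 mM in DMSO.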

Another data set deals with Fibroblast. Description: Cytotoxicity against human primary fibroblasts assessed as effect on cell viability up to 20 uM after 24 hrs by WST1 assay. It counts as cell-based. The method in brief:
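Primary human fibroblasts GM04390 in DMEM with 10% heat-inactivated FBS and antibiotics, at 3% O2, 5% CO2, 37 °C; seeded at 100 000 cells/mL, switched to Optimem at 24 h, exposed at 48 h to 0.1–20 μM peptide or DMSO for 24 h. Viability read by WST-1 (10% reagent, 4 h), absorbance 450 nm.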
(In general: Tetrazolium assays rely on reduction of a dye to a coloured formazan, in cell work by metabolically active cells.)

Data set [2] deals with T1, Proteasome Macropain subunit MB1. Description: Negative allosteric modulation of 1 uM Rpt5-activated human erythrocytes 20S proteasome chymotrypsin like activity using Suc-LLVY-AMC as substrate measured every 1 min up to 60 mins by fluorescence assay. The method in brief: (§1)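 Suc-LLVY-AMC at 100 μM final. AMC fluorescence read every 1 min for 60 min at 37 °C. Activity relative to DMSO vehicle, at least three independent replicates.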

Data set [3] shares this target. Description: Negative allosteric modulation of 10 uM Rpt5-activated human erythrocytes 20S proteasome chymotrypsin like activity using Suc-LLVY-AMC as substrate measured every 1 min up to 60 mins by fluorescence assay. The method in brief: as §1
The target is the same in data set [4]. Description: Non-competitive mixed-type inhibition of SDS-activated human erythrocytes 20S proteasome chymotrypsin like activity using Suc-LLVY-AMC as substrate measured every 2 mins up to 60 mins by fluorescence assay. The method in brief:
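SDS-activated CP at 1.4 nM. Suc-LLVY-AMC varied from 20 to 200 μM at inhibitor levels of 0.05, 0.1 and 0.2 μM. Fluorescence read kinetically at 37 °C. […] Three independent replicates.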

Each structure is given as a SMILES string. Residues, ends and D or L forms follow the SMILES beside them.

Take `CC(C)C[C@H](NC(=O)[C@@H]1CCCN1C(=O)[C@@H]1CCCN1C(=O)[C@@H]1CCCN1C(=O)[C@@H]1CCCN1C(=O)[C@H](CCCNC(=N)N)NC(=O)[C@H](CCCNC(=N)N)NC(=O)[C@@H](N)CCCNC(=N)N)C(=O)N[C@@H](Cc1ccc(O)cc1)C(=O)N[C@@H](C)C(=O)O` (H-RRRPPPPLYA-OH): the IC50 result in data set [1] was “Not Active”.

On to `C[C@H](NC(=O)[C@H](Cc1ccc(O)cc1)NC(=O)[C@H](Cc1ccc(O)cc1)NC(=O)[C@@H]1CCCN1C(=O)[C@@H]1CCCN1C(=O)[C@@H]1CCCN1C(=O)[C@@H]1CCCN1C(=O)[C@H](CCCNC(=N)N)NC(=O)[C@H](CCCNC(=N)N)NC(=O)[C@@H](N)CCCNC(=N)N)C(=O)O` (H-RRRPPPPYYA-OH), for which, in data set [1], the IC50 entry is “Not Active”. Moreover, the Activity result in the data set on Fibroblast is “Non-Toxic”.

On to `CC(C)C[C@H](NC(=O)[C@H](Cc1ccc(O)cc1)NC(=O)[C@@H]1CCCN1C(=O)[C@@H]1CCCN1C(=O)[C@H](CCCNC(=N)N)NC(=O)[C@@H]1CCCN1C(=O)[C@H](CCCNC(=N)N)NC(=O)[C@H](CCCNC(=N)N)NC(=O)[C@@H](N)CCCNC(=N)N)C(=O)N1CCC[C@H]1C(=O)N[C@@H](CCCNC(=N)N)C(=O)N[C@@H](Cc1ccccc1)C(=O)NCC(=O)O` (H-RRRPRPPYLPRFG-OH), for which the IC50 in data set [1] (read-out: IC50) is 99 nM.

With `CC(C)C[C@H](NC(=O)[C@H](Cc1ccc(O)cc1)NC(=O)[C@@H]1CCCN1C(=O)[C@@H]1CCCN1C(=O)[C@H](CCCNC(=N)N)NC(=O)[C@@H]1CCCN1C(=O)[C@H](CCCNC(=N)N)NC(=O)[C@H](CCCNC(=N)N)NC(=O)[C@@H](N)CCCNC(=N)N)C(=O)N1CCC[C@H]1C(=O)N[C@@H](CCCNC(=N)N)C(=O)N[C@@H](Cc1c[nH]c2ccccc12)C(=O)NCC(N)=O` (H-RRRPRPPYLPRWG-NH2), in data set [1] (read-out: IC50), the IC50 was found to be 113 nM.

Regarding `CC(C)C[C@H](NC(=O)[C@H](Cc1ccc(O)cc1)NC(=O)[C@@H]1CCCN1C(=O)[C@@H]1CCCN1C(=O)[C@H](CCCNC(=N)N)NC(=O)[C@@H]1CCCN1C(=O)[C@H](CCCNC(=N)N)NC(=O)[C@H](CCCNC(=N)N)NC(=O)[C@@H](N)CCCNC(=N)N)C(=O)N1CCC[C@H]1C(=O)N[C@@H](CCCNC(=N)N)C(=O)N[C@@H](Cc1c[nH]c2ccccc12)C(=O)NCC(=O)O` (H-RRRPRPPYLPRWG-OH), the IC50 in data set [2] amounted to 560 nM; in data set [3], 500 nM; in data set [1] (read-out: IC50), 50 nM. The compound further displayed a Ki in data set [4] of 4.8 nM.

Consider `CC(C)C[C@H](NC(=O)[C@H](Cc1ccc(O)cc1)NC(=O)[C@H](CCCNC(=N)N)NC(=O)[C@H](CCCNC(=N)N)NC(=O)[C@@H](N)CCCNC(=N)N)C(=O)N1CCC[C@H]1C(=O)N[C@@H](CCCNC(=N)N)C(=O)N[C@@H](Cc1c[nH]c2ccccc12)C(=O)NCC(N)=O` (H-RRRYLPRWG-NH2), for which the IC50 in data set [1] (read-out: IC50) stood at 82 nM. This compound had a Ki in data set [4] of 10.1 nM.

As to `CC(C)C[C@H](NC(=O)[C@H](Cc1ccc(O)cc1)NC(=O)[C@H](CCCNC(=N)N)NC(=O)[C@H](CCCNC(=N)N)NC(=O)[C@@H](N)CCCNC(=N)N)C(=O)N1CCC[C@H]1C(=O)N[C@@H](CCCNC(=N)N)C(=O)N[C@@H](Cc1c[nH]c2ccccc12)C(=O)NCC(=O)O` (H-RRRYLPRWG-OH), in data set [1] (read-out: IC50), the IC50 was found to be 111 nM.

Usually IC50 stands for the midpoint of a concentration-inhibition curve. What is called Ki is the equilibrium dissociation constant of an inhibitor or competing ligand from its target.

The record behind these values is ChEMBL document CHEMBL4371016, “Proline- and Arginine-Rich Peptides as Flexible Allosteric Modulators of Human Proteasome Activity” (J Med Chem, 2019).
